Article PMC2937276 (Molecular cancer therapeutics, 2010)

Assays:
GBM culture GBM6 = assay: XTT cell proliferation assay; type: cell-based, Human; conditions: human GBM culture GBM6; 36 hours; mean of three experiments ± SD
Method in brief: (§1)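 Primary human or mouse GBM cultures (DMEM, 10% FBS) were seeded at 5000 cells per 96-well well. Cells were cultured with test compound or vehicle for 36 h. Proliferation was read by XTT assay in quadruplicate. IC50 came from nonlinear-regression curve fitting.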

GBM culture 42 = assay: XTT cell proliferation assay; type: cell-based, Mouse; conditions: mouse GBM culture 42; 36 hours; mean of three experiments ± SD
Method in brief: as §1

GBM culture GBM12 = assay: XTT cell proliferation assay; type: cell-based, Human; conditions: human GBM culture GBM12; 36 hours; mean of three experiments ± SD
Method in brief: as §1

GBM culture GBM59 = assay: XTT cell proliferation assay; type: cell-based, Human; conditions: human GBM culture GBM59; 36 hours; mean of three experiments ± SD
Method in brief: as §1

GBM culture 2000 = assay: XTT cell proliferation assay; type: cell-based, Mouse; conditions: mouse GBM culture 2000; 36 hours; mean of three experiments ± SD
Method in brief: as §1

[1] = in clinical evaluation for various cancers; cited from earlier work
GBM culture 2736 = assay: XTT cell proliferation assay; type: cell-based, Mouse; conditions: mouse GBM culture 2736; 36 hours; mean of three experiments ± SD
Method in brief: as §1

[2] = in vivo
GBM culture GBM15 = assay: XTT cell proliferation assay; type: cell-based, Human; conditions: human GBM culture GBM15; 36 hours; mean of three experiments ± SD
Method in brief: as §1

GBM culture GBM43 = assay: XTT cell proliferation assay; type: cell-based, Human; conditions: human GBM culture GBM43; 36 hours; mean of three experiments ± SD
Method in brief: as §1

GBM culture 46 = assay: XTT cell proliferation assay; type: cell-based, Mouse; conditions: mouse GBM culture 46; 36 hours; mean of three experiments ± SD
Method in brief: as §1

GBM culture 2227 = assay: XTT cell proliferation assay; type: cell-based, Mouse; conditions: mouse GBM culture 2227; 36 hours; mean of three experiments ± SD
Method in brief: as §1

GBM culture 69 = assay: XTT cell proliferation assay; type: cell-based, Mouse; conditions: mouse GBM culture 69; 36 hours; mean of three experiments ± SD
Method in brief: as §1

GBM culture GBM-1 = assay: XTT cell proliferation assay; type: cell-based, Mouse; conditions: mouse GBM culture GBM-1; 36 hours; mean of three experiments ± SD
Method in brief: as §1

GBM culture 2415 = assay: XTT cell proliferation assay; type: cell-based, Mouse; conditions: mouse GBM culture 2415; 36 hours; mean of three experiments ± SD
Method in brief: as §1

GBM culture GBM-2 = assay: XTT cell proliferation assay; type: cell-based, Mouse; conditions: mouse GBM culture GBM-2; 36 hours; mean of three experiments ± SD
Method in brief: as §1

GBM culture GBM22 = assay: XTT cell proliferation assay; type: cell-based, Human; conditions: human GBM culture GBM22; 36 hours; mean of three experiments ± SD
Method in brief: as §1

GBM culture 2231 = assay: XTT cell proliferation assay; type: cell-based, Mouse; conditions: mouse GBM culture 2231; 36 hours; mean of three experiments ± SD
Method in brief: as §1

GBM culture 2414 = assay: XTT cell proliferation assay; type: cell-based, Mouse; conditions: mouse GBM culture 2414; 36 hours; mean of three experiments ± SD
Method in brief: as §1

GBM culture 102 = assay: XTT cell proliferation assay; type: cell-based, Mouse; conditions: mouse GBM culture 102; 36 hours; mean of three experiments ± SD
Method in brief: as §1

GBM culture 41 = assay: XTT cell proliferation assay; type: cell-based, Mouse; conditions: mouse GBM culture 41; 36 hours; mean of three experiments ± SD
Method in brief: as §1

GBM culture GBM39 = assay: XTT cell proliferation assay; type: cell-based, Human; conditions: human GBM culture GBM39; 36 hours; mean of three experiments ± SD
Method in brief: as §1

GBM culture 103 = assay: XTT cell proliferation assay; type: cell-based, Mouse; conditions: mouse GBM culture 103; 36 hours; mean of three experiments ± SD
Method in brief: as §1

GBM culture GBM8 = assay: XTT cell proliferation assay; type: cell-based, Human; conditions: human GBM culture GBM8; 36 hours; mean of three experiments ± SD
Method in brief: as §1

## C=CCNC1=C2C[C@@H](C)C[C@H](OC)[C@H](O)[C@@H](C)/C=C(\C)[C@H](OC(N)=O)[C@@H](OC)/C=C\C=C(/C)C(=O)NC(=CC1=O)C2=O [17-AAG, 17-allylamino-17-demethoxygeldanamycin, reference compound]
GBM culture GBM6
  IC50: 531.7 ± 5 nM
GBM culture 42
  IC50: 166 ± 24.9 nM
GBM culture GBM12
  IC50: 2580 ± 166 nM
GBM culture GBM59
  IC50: 211 ± 11 nM
GBM culture 2000
  IC50: 345 ± 75.5 nM
[1]
  toxicity on exposure: dose-limiting hepatotoxicity
GBM culture 2736
  IC50: 381 ± 24.1 nM
[2]; ip
  accumulation in mouse brain: rapidly declines to undetectable levels
[2]; mouse
  Brain concentration: 2.6 ng/g
GBM culture GBM15
  IC50: 110 ± 13.4 nM
GBM culture GBM43
  IC50: 86.9 ± 2.3 nM
GBM culture 46
  IC50: 91.9 ± 1.4 nM
GBM culture 2227
  IC50: 712 ± 54.4 nM
GBM culture 69
  IC50: 91 ± 4.3 nM
GBM culture GBM-1
  IC50: 208 ± 9.6 nM
GBM culture 2415
  IC50: 329 ± 50.1 nM
GBM culture GBM-2
  IC50: 1100 ± 119 nM
GBM culture GBM22
  IC50: 4670 ± 148 nM
GBM culture 2231
  IC50: 737 ± 72 nM
GBM culture 2414
  IC50: 205 ± 13.1 nM
GBM culture 102
  IC50: 626.2 ± 6 nM
GBM culture 41
  IC50: 100 ± 5 nM
GBM culture GBM39
  IC50: 241.7 ± 1.2 nM
GBM culture 103
  IC50: 794 ± 28.7 nM
GBM culture GBM8
  IC50: 8010 ± 543 nM
